For experiment [1], the system named is Aspergillus niger. In words: Antifungal activity against Aspergillus niger. The class given is functional. Put shortly:
(§1)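 Agar dilution MIC. Twofold serial drug dilutions in yeast nitrogen base medium with 1% dextrose, 0.15% asparagine and 1.5% agar. Agar surfaces inoculated using a Steers multiple inocula replicator, then incubated at 35 °C for 24-48 h. MIC was recorded as the lowest concentration inhibiting visible growth. Amphotericin B, miconazole and nystatin served as controls.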

Experiment [2] deals with Candida albicans. In words: Antifungal activity against Candida stellatoidea. The class given is functional. In outline: as §1
The test system of experiment [3] is Kluyveromyces marxianus. In words: Antifungal activity against Candida pseudotropicalis. The class given is functional. Put shortly:
as §1

The test system of a further experiment is Candida parapsilosis. In words: Antifungal activity against Candida parapsilosis. The experiment is classed as functional. The conditions noted are these: Lodderomyces parapsilosis. In outline: as §1
Another experiment concerns Diutina rugosa. In words: Antifungal activity against Candida rugosa. The class given is functional. Put shortly:
as §1

The subject of experiment [4] is Candida tropicalis. In words: Antifungal activity against Candida tropicalis; Range is 0.25-0.5. The experiment is classed as functional.
For experiment [5], the system named is Trichophyton benhamiae. In words: Antifungal activity against Trichophyton mentagrophytes. The experiment is classed as functional, trychophyton mentagrophytes. Put shortly: as §1
In experiment [6] the test system is Trichophyton rubrum. In words: Antifungal activity against Trichophyton rubrum. The class given is functional. In outline:
as §1

A further experiment concerns Mucor fragilis. In words: Antifungal activity against Mucor fragilis. The class given is functional. Put shortly: as §1
Experiment [7] has as its system Candida albicans. In words: microbe, parasite or virus in culture.
In experiment [8] the test system is Candida albicans. In words: Antifungal activity against Candida albicans; Range is 8-16. The experiment is classed as functional. In outline: as §1
Experiment [9] deals with Kluyveromyces marxianus. In words: Antifungal activity against Candida pseudotropicalis; Range is 0.25-4. The experiment is classed as functional. In outline:
as §1

The test system of experiment [10] is Candida tropicalis. In words: Antifungal activity against Candida tropicalis; Range is 8-16. The experiment is classed as functional. In outline:
as §1

Experiment [11] relates to Candida albicans. In words: Antifungal activity against Candida albicans. The class given is functional. In outline:
as §1

In experiment [12] the test system is Candida tropicalis. In words: Antifungal activity against Candida tropicalis. The class given is functional. Put shortly:
as §1

Experiment [13] concerns Trichophyton benhamiae. In words: Antifungal activity against Trichophyton mentagrophytes; Range is 64-128. The class given is functional, trychophyton mentagrophytes. Put shortly: as §1
The subject of experiment [14] is Trichophyton rubrum. In words: Antifungal activity against Trichophyton rubrum; Range is 32-128. The class given is functional. In outline: as §1
The subject of experiment [15] is Candida albicans. In words: Antifungal activity against Candida albicans; Range is 4-8. The class given is functional. Put shortly:
as §1

Experiment [16] relates to Kluyveromyces marxianus. In words: Antifungal activity against Candida pseudotropicalis; Range is 4-8. The experiment is classed as functional. In outline:
as §1

Experiment [17] relates to Trichophyton benhamiae. In words: Antifungal activity against Trichophyton mentagrophytes; Range is 4-8. The experiment is classed as functional, trychophyton mentagrophytes. Put shortly: as §1
In experiment [18] the test system is Candida tropicalis. In words: Antifungal activity against Candida tropicalis; Range is 4-8. The class given is functional. Put shortly: as §1
Experiment [19] has as its system Aspergillus niger. In words: Antifungal activity against Aspergillus niger; Range is 16-128. The class given is functional. In outline:
as §1

Experiment [20] concerns Candida tropicalis. In words: Antifungal activity against Candida tropicalis; Range is 64-128. The experiment is classed as functional. In outline:
as §1

For experiment [21], the system named is Trichophyton rubrum. In words: Antifungal activity against Trichophyton rubrum; Range is 64-128. The experiment is classed as functional.
The subject of experiment [22] is Kluyveromyces marxianus. In words: Antifungal activity against Candida pseudotropicalis; Range is 1-32. The experiment is classed as functional. Put shortly: as §1
The subject of experiment [23] is Candida tropicalis. In words: Antifungal activity against Candida tropicalis; Range is 32-64. The class given is functional. In outline:
as §1

For experiment [24], the system named is Trichophyton benhamiae. In words: Antifungal activity against Trichophyton mentagrophytes; Range is 16-32. The class given is functional, trychophyton mentagrophytes.
Experiment [25] has as its system Aspergillus niger. In words: Antifungal activity against Aspergillus niger; Range is 16-32. The experiment is classed as functional. In outline: as §1
The test system of experiment [26] is Trichophyton benhamiae. In words: Antifungal activity against Trichophyton mentagrophytes; Range is 2-4. The experiment is classed as functional, trychophyton mentagrophytes. In outline: as §1
In experiment [27] the test system is Trichophyton rubrum. In words: Antifungal activity against Trichophyton rubrum; Range is 1-2. The class given is functional. Put shortly: as §1
In experiment [28] the test system is Aspergillus niger. In words: Antifungal activity against Aspergillus niger; Range is 32-64. The class given is functional. In outline:
as §1

In experiment [29] the test system is Kluyveromyces marxianus. In words: Antifungal activity against Candida pseudotropicalis; Range is 8-16. The experiment is classed as functional. Put shortly: as §1
The subject of experiment [30] is Candida tropicalis. In words: Antifungal activity against Candida tropicalis; Range is 16-32. The experiment is classed as functional. Put shortly:
as §1

Experiment [31] relates to Trichophyton rubrum. In words: Antifungal activity against Trichophyton rubrum; Range is 8-16. The experiment is classed as functional.
For experiment [32], the system named is Trichophyton benhamiae. In words: Antifungal activity against Trichophyton mentagrophytes; Range is 8-16. The class given is functional, trychophyton mentagrophytes. Put shortly: as §1
The subject of experiment [33] is Kluyveromyces marxianus. In words: Antifungal activity against Candida pseudotropicalis; Range is 64-128. The experiment is classed as functional. In outline:
as §1

For experiment [34], the system named is Trichophyton benhamiae. In words: Antifungal activity against Trichophyton mentagrophytes; Range is 32-64. The class given is functional, trychophyton mentagrophytes. Put shortly: as §1
For experiment [35], the system named is Trichophyton rubrum. In words: Antifungal activity against Trichophyton rubrum; Range is 32-64. The class given is functional. In outline: as §1

Values after ≈ are worked out from the molar mass of the structure shown.

Take `C[C@@H]1[C@H](O)[C@@H](C)/C=C/C=C/C=C/C=C/C=C/C=C/C=C/[C@H](O[C@@H]2O[C@H](C)[C@@H](O)[C@H](N)[C@@H]2O)C[C@@H]2O[C@](O)(C[C@@H](O)C[C@@H](O)[C@H](O)CC[C@@H](O)C[C@@H](O)CC(=O)O[C@H]1C)C[C@H](O)[C@H]2C(=O)O` [AMPHOTERICIN B]: the MIC against Aspergillus niger [1] is 0.5 µg/mL (≈ 0.541 µM); against Candida albicans [2] it was greater than 128 µg/mL; against Kluyveromyces marxianus [3], 0.5 µg/mL (≈ 0.541 µM); in the experiment with Candida parapsilosis, 0.5 µg/mL (≈ 0.541 µM); in the experiment with Diutina rugosa, greater than 128 µg/mL; against Candida tropicalis [4] it was 0.25 µg/mL (≈ 0.271 µM). The MIC against Trichophyton benhamiae [5] stood at 1 µg/mL (≈ 1.08 µM); against Trichophyton rubrum [6], 0.5 µg/mL (≈ 0.541 µM); against Mucor fragilis, 0.25 µg/mL (≈ 0.271 µM); against Candida albicans [7] it was 0.25 µg/mL (≈ 0.271 µM).
For `Clc1ccc(COC(Cn2ccnc2)c2ccc(Cl)cc2Cl)c(Cl)c1` (stereo not given) [MICONAZOLE], the MIC is 8 µg/mL (≈ 19.2 µM) against Aspergillus niger [1]; 8 µg/mL (≈ 19.2 µM) in the experiment with Candida albicans [8]; 8 µg/mL (≈ 19.2 µM) with Candida albicans [2]; 0.25 µg/mL (≈ 0.601 µM) with Kluyveromyces marxianus [9]; 16 µg/mL (≈ 38.4 µM) with Candida parapsilosis; 8 µg/mL (≈ 19.2 µM) in the experiment on Diutina rugosa. The MIC worked out at 8 µg/mL (≈ 19.2 µM) in the experiment on Candida tropicalis [10], 2 µg/mL (≈ 4.81 µM) in the experiment with Trichophyton benhamiae [5], 1 µg/mL (≈ 2.4 µM) against Trichophyton rubrum [6] and 8 µg/mL (≈ 19.2 µM) in the experiment with Mucor fragilis.
As to `CC(=O)Nc1c(C)nc(C)c2nc(-c3ccc(F)cc3)nnc12`, the MIC in the experiment with Aspergillus niger [1] worked out at 128 µg/mL (≈ 411 µM); against Kluyveromyces marxianus [3], 128 µg/mL (≈ 411 µM); in the experiment with Candida albicans [11], 128 µg/mL (≈ 411 µM); against Candida parapsilosis it was 128 µg/mL (≈ 411 µM); against Candida tropicalis [12], 128 µg/mL (≈ 411 µM); against Trichophyton benhamiae [13], 64 µg/mL (≈ 206 µM). The compound further showed an MIC against Trichophyton rubrum [14] of 32 µg/mL (≈ 103 µM).
Consider `Cc1cc2nncnc2c(C)n1`, for which the MIC stood at 32 µg/mL (≈ 200 µM) in the experiment on Aspergillus niger [1]; 4 µg/mL (≈ 25 µM) in the experiment on Candida albicans [15]; 16 µg/mL (≈ 99.9 µM) with Candida parapsilosis; 4 µg/mL (≈ 25 µM) against Kluyveromyces marxianus [16]; 4 µg/mL (≈ 25 µM) in the experiment with Trichophyton benhamiae [17]; 4 µg/mL (≈ 25 µM) in the experiment with Trichophyton rubrum [6]. Moreover, in the experiment on Candida tropicalis [18], the MIC is 4 µg/mL (≈ 25 µM).
Take `Fc1ccc(-c2nnc3ncccc3n2)cc1`: the MIC worked out at 16 µg/mL (≈ 70.7 µM) against Aspergillus niger [19]; 128 µg/mL (≈ 566 µM) with Candida albicans [2]; 128 µg/mL (≈ 566 µM) with Kluyveromyces marxianus [3]; 128 µg/mL (≈ 566 µM) against Candida albicans [11]; 128 µg/mL (≈ 566 µM) against Diutina rugosa; 128 µg/mL (≈ 566 µM) against Candida tropicalis [12]. The MIC was 32 µg/mL (≈ 141 µM) with Trichophyton benhamiae [5] and greater than 128 µg/mL against Trichophyton rubrum [6].
As for `Cc1nnc2ccccc2n1`, the MIC is 128 µg/mL (≈ 882 µM) against Aspergillus niger [1]; 128 µg/mL (≈ 882 µM) with Kluyveromyces marxianus [3]; 128 µg/mL (≈ 882 µM) against Candida albicans [11]; 128 µg/mL (≈ 882 µM) in the experiment with Candida parapsilosis; 64 µg/mL (≈ 441 µM) in the experiment on Candida tropicalis [20]; 64 µg/mL (≈ 441 µM) in the experiment on Trichophyton benhamiae [13]. Further, the MIC against Trichophyton rubrum [21] was determined as 64 µg/mL (≈ 441 µM).
Consider `CCC1(Cc2ccccc2)N=Nc2ccncc2N1` (stereo not given), for which the MIC against Aspergillus niger [1] is 128 µg/mL (≈ 507 µM); against Kluyveromyces marxianus [22], 1 µg/mL (≈ 3.96 µM); against Candida albicans [11], 128 µg/mL (≈ 507 µM); with Candida parapsilosis, 128 µg/mL (≈ 507 µM); with Candida tropicalis [23], 32 µg/mL (≈ 127 µM); against Trichophyton benhamiae [24] it was 16 µg/mL (≈ 63.4 µM). In the experiment on Trichophyton rubrum [6], this compound returned an MIC of 32 µg/mL (≈ 127 µM).
As to `c1cc2nncnc2cn1`, the MIC came out at 16 µg/mL (≈ 121 µM) in the experiment with Aspergillus niger [25]; 8 µg/mL (≈ 60.5 µM) against Candida albicans [8]; 8 µg/mL (≈ 60.5 µM) with Candida albicans [2]; 4 µg/mL (≈ 30.3 µM) in the experiment on Kluyveromyces marxianus [3]; 16 µg/mL (≈ 121 µM) against Candida parapsilosis; 8 µg/mL (≈ 60.5 µM) against Diutina rugosa. For the same compound, the MIC was 8 µg/mL (≈ 60.5 µM) against Candida tropicalis [10], 2 µg/mL (≈ 15.1 µM) against Trichophyton benhamiae [26], 1 µg/mL (≈ 7.57 µM) in the experiment on Trichophyton rubrum [27] and 8 µg/mL (≈ 60.5 µM) in the experiment on Mucor fragilis.
As to `Cc1nccc2nnc(-c3ccncc3)nc12`, the MIC in the experiment with Aspergillus niger [28] was 32 µg/mL (≈ 143 µM); with Candida albicans [11], 16 µg/mL (≈ 71.7 µM); with Candida parapsilosis, 32 µg/mL (≈ 143 µM); with Kluyveromyces marxianus [29] it was 8 µg/mL (≈ 35.8 µM); with Candida tropicalis [30] it was 16 µg/mL (≈ 71.7 µM); in the experiment on Trichophyton rubrum [31], 8 µg/mL (≈ 35.8 µM). The MIC against Trichophyton benhamiae [32] was determined as 8 µg/mL (≈ 35.8 µM).
For the compound `Cc1nnc2c(N)c(C)nc(C)c2n1`, the MIC amounted to 128 µg/mL (≈ 676 µM) with Aspergillus niger [1]; 128 µg/mL (≈ 676 µM) in the experiment on Candida albicans [11]; 128 µg/mL (≈ 676 µM) in the experiment on Candida parapsilosis; 64 µg/mL (≈ 338 µM) against Kluyveromyces marxianus [33]; 128 µg/mL (≈ 676 µM) in the experiment on Candida tropicalis [12]; 32 µg/mL (≈ 169 µM) against Trichophyton benhamiae [34]. Moreover, the MIC with Trichophyton rubrum [35] was found to be 32 µg/mL (≈ 169 µM).
